In paper PMC10693281 (International Journal of Nanomedicine, 2023):

Key:
[1] = In-vitro drug release, dialysis bag diffusion method; format: physicochemical; details: PBS pH 7.4
Procedure, shortened: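 Dialysis bag (MW 12,500 Da, ~2.4 nm pores), pre-soaked 24 h in pH 7.4 PBS, filled with 2 mL drug-loaded lipid-carrier dispersion and sealed. Suspended in 100 mL pH 7.4 PBS at 37 ± 1°C under sink conditions, agitated at 100 rpm for 48 h.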

[2] = Pharmacokinetic study, single i.v. injection; format: in vivo, Wistar rats; details: male, Wistar, rat, plasma, iv, 10 mg/kg
[3] = tested on: IL-2, IL-6, IL-1β, caspase-9; assay: Proinflammatory cytokines and caspase-9 by ELISA; format: in vivo, Wistar rats; details: DEN-induced rats
Procedure, shortened: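 IL-2, IL-6, IL-1β and caspase-9 were measured in hepatic tissue of DEN-induced HCC rats using commercial ELISA kits per manufacturer's instructions.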

## COc1cc2ncnc(Nc3ccc(F)c(Cl)c3)c2cc1OCCCN1CCOCC1 [Gefitinib]
[1]; 48 hours
  GF release: 95.63 ± 4.04%
[1]; within 4 hours
  GF released: approximately 80%
[2]
  AUC(0-inf): 41100 ± 13200 ng·h/mL
  AUC(0-t): 33300 ± 9550 ng·h/mL
  Cmax: 7820 ± 1140 ng/mL
  MRT inf: 12.2 ± 2 h
  half-life: 7.66 ± 1.7 h
[3]
  caspase 9 levels: increased significantly
